Compounds with a hit are over-represented: about 2.3% of the library has one in this group of screens.
Rpn11 inh: Rpn11 (PSMD14) deubiquitinase inhibitors, primary screen, biochemical, fluorescence polarization, uHTS. human 26S proteasome, Ub4-pepOG fluorescence polarization; 20S core pre-blocked with epoxomicin. 26S proteasome non-ATPase regulatory subunit 14 (Homo sapiens), O00487. AID 588493, 2011. 0.59% of 360,000 active. inhibition, % at 20 µM;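 active = inhibition at 20 µM, scaled to each plate's controls, above about 33%, limit read from the data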
STEP inh: STEP phosphatase inhibitors, primary screen, biochemical, fluorescence intensity, uHTS | Tyrosine-protein phosphatase non-receptor type 5 (Homo sapiens), P54829 | recombinant STEP, OMFP fluorogenic substrate | inhibition, % at 20 µM | 0.25% of 360,000 active | AID 588621, 2011;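 active = inhibition at 20 µM, scaled per plate between control wells, above about 37%, limit read from the data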
Target sequence (P54829 whole entry, looked up): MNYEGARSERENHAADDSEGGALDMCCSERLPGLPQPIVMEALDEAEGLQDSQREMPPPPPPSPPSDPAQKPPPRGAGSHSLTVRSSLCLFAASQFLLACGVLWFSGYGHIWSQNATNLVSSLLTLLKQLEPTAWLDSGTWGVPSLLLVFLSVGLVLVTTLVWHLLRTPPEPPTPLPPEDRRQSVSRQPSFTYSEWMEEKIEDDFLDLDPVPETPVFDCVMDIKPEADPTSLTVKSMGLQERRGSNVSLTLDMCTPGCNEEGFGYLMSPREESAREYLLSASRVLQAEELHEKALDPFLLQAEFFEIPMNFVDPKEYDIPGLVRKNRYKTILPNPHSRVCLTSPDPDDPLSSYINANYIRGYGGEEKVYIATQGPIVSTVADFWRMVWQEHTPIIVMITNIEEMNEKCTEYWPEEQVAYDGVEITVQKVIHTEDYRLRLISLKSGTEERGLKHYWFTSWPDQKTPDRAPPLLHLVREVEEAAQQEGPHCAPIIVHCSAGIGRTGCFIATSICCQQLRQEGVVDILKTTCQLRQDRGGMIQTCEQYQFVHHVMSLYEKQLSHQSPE
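System: STEP phosphatase, cell-free reaction; Buffer or medium: Bis-Tris pH 6.0 buffer with DTT, detergent; Incubation: 20 min at room temperature, dark; Measured by: fluorescence, 480/540 nm.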
SUMO1 PPI mod: modulators of SUMO1 protein-protein interactions, primary screen, biochemical, uHTS; SUMO1 binding to a labelled peptide, TR-FRET, 1 h; inhibition, % at 20 µM; 0.33% of 360,000 active; AID 602429, 2012; in the data active = inhibition above about 37%
LMPTP block: LMPTP phosphatase inhibitors, primary screen, biochemical, fluorescence intensity, uHTS. Low molecular weight phosphotyrosine protein phosphatase (Homo sapiens), P24666. recombinant LMPTP-A, OMFP fluorogenic substrate. inhibition, % at 20 µM. 0.22% of 360,000 active;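 active = compounds that cut the enzyme signal by at least half of the control window in the single-dose screen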
Target sequence (P24666 whole entry, looked up): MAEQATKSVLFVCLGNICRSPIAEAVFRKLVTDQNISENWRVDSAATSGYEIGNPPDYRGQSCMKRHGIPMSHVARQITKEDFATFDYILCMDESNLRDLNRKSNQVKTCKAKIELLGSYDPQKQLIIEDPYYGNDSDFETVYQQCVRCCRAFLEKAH
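Test system: LMPTP-A, protein tyrosine phosphatase of low molecular weight; Input: 0.625 nM enzyme; Incubation: 50 min dark incubation at room temperature; Signal: endpoint fluorescence intensity from OMFP dephosphorylation; Read-out basis: % inhibition versus control wells.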
Scp1 inh: Scp-1 phosphatase inhibitors, primary screen, biochemical, colorimetric, uHTS. Recombinant Scp1, phosphopeptide, malachite green phosphate absorbance. inhibition, % at 20 µM. 0.88% of 340,000 active. AID 493091, 2011;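 active = inhibition above about 50% at 20 µM, limit read from the data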
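Test system: SCP-1 phosphatase catalytic domain, residues 76-261; measured by: colorimetric phosphate reagent with accelerator and stabiliser, absorbance at 630 nm; timing: enzyme reaction 45 min at room temperature, colour 5 min, stabilisation 30 min; also added: Phosphorylated 17-residue peptide substrate; compound dosing: one concentration, 20 µM, with 1.0% DMSO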
DNMT1 block: human DNMT1 methyltransferase inhibitors, primary screen, biochemical, molecular beacon, fluorescence, HinP1I cleavage, uHTS; DNA (cytosine-5)-methyltransferase 1 (Homo sapiens), P26358; inhibition (reported as % activation of signal), % at 10 µM; 0.83% of 360,000 active; AID 588458, 2011; in the data active = inhibition above about 50%
Scp1 confirm: Scp-1 phosphatase inhibitors, retest, confirmation, biochemical, colorimetric, single concentration | recombinant SCP-1 catalytic domain, phosphate release, malachite green absorbance | inhibition, % at 20 µM | shares compounds with Scp1 inh | AID 540281, 2011 | 61% of 2,500 active
MG interference: colorimetric readout interference by compounds, confirmation, artefact control for Scp-1 inhibitor project, biochemical, single concentration; apparent inhibition (interference), % at 20 µM; Colorimetric interference counterscreen, malachite green absorbance 630 nm; 2,500 tested, under 10 active; shares compounds with Scp1 inh; AID 540313, 2011;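 note: compounds added after enzyme reaction finished so only phosphate colour detection is probed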
Scp-1 Tm shift: Scp-1 binding by thermal shift, confirmation, orthogonal assay for Scp-1 inhibitor project, biophysical, differential scanning fluorimetry; shares compounds with Scp1 inh; Recombinant SCP1, Sypro Orange thermal shift Tm; thermal shift relative to vanadate control, % at 40 µM; 25% of 1,500 active; AID 540329, 2011;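 active = substances whose mean melting-temperature shift, as a percentage of the reference inhibitor's shift, reaches about 5.3%, limit read from the data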
A number is an active result; 0 = inactive; - = no result shown.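 Rule for the calls, unless noted: active = inhibition of at least 30% at 20 µM; inactive = the rest.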

SMILES | Rpn11 inh | STEP inh | SUMO1 PPI mod | LMPTP block | Scp1 inh | DNMT1 block | Scp1 confirm | MG interference | Scp-1 Tm shift
CC(NC(=O)/C(C#N)=C/c1ccc(OCC(=O)O)cc1)c1ccccc1 (stereo unspecified) | 0 | 0 | 0 | 0 | 98 | 0 | 40 | 0 | 0
COC(=O)C1=C(C)N(Cc2ccccc2)C(=NCCc2ccccn2)N[C@H]1c1cccc(F)c1 | 0 | 0 | 0 | 0 | 59 | 0 | 0 | 0 | -
CC(NC(=O)CCNS(=O)(=O)c1ccccc1)c1ccccc1 (stereo unspecified) | 0 | 0 | 0 | 0 | 51 | 0 | 0 | 0 | -
O=c1c2c3n(c(=S)nc2[nH]n1-c1ccccc1)CCCCC3 | 0 | 0 | 0 | 0 | 0 | 0 | - | - | -
COc1ccc(-c2noc(CN3CCN(c4ccccc4)CC3)n2)cc1 | 0 | 0 | 0 | 0 | 68 | 0 | 0 | 0 | -
O=C(O)C(C=C(Cl)Cl)N1CCOCC1 (stereo unspecified) | 0 | 0 | 0 | 0 | 0 | 0 | - | - | -
NC(=O)NC(CC(=O)OCC(=O)Nc1nnc(-c2ccccc2)o1)c1ccc(Cl)cc1 (stereo unspecified) | 0 | 0 | 0 | 0 | - | 0 | - | - | -
Fc1cc(F)c(NC(=S)N2CCOCC2)c(F)c1 | 0 | 0 | 0 | 0 | 95 | 0 | 0 | 0 | -
Cc1cccc(/C=C\c2nc3ccccc3c(=O)[nH]2)c1 | 0 | 0 | 0 | 0 | 0 | 0 | - | - | -
Nc1cc(C(=O)OCC(=O)c2ccc(CC(=O)N3CCOCC3)s2)ccc1Cl | 0 | 0 | 0 | 0 | 54 | 0 | 39 | 0 | 6.2
Cc1ccc(C)c(C(=O)Nc2ccncc2)c1 | 0 | 0 | 0 | 0 | 78.1 | 0 | 0 | 0 | -
O=C(NCc1ccccc1)C(c1ccc(-c2ccccc2)cc1)N1CCN(CCN2CCOCC2)CC1 (stereo unspecified) | - | - | 0 | 0 | - | - | - | - | -
CN(C)S(=O)(=O)N(Cc1ccc(Br)cc1)c1ccccc1 | 0 | 0 | 0 | 0 | 0 | 0 | - | - | -
CCc1ccc(NC(=O)CSc2nc3ccccc3c(=O)n2CCCN2CCC(C)CC2)cc1 | 0 | 0 | 0 | 0 | 0 | 0 | - | - | -
O=C(COc1ccc(-c2nnco2)cc1)Nc1ccc(C(F)(F)F)cc1 | 0 | 0 | 0 | 0 | 0 | 0 | - | - | -
O=C(Nc1ccc(S(=O)(=O)NC2=NCCCCC2)cc1)c1cccc(S(=O)(=O)N2CCOCC2)c1 | 0 | 0 | 0 | 56.6 | 50.2 | 0 | 0 | 0 | -
O=C(CSc1nc(-c2ccccc2)nc2ccc(F)cc12)Nc1ccc(C(=O)O)cc1 | 0 | 0 | 0 | 62 | 61 | 0 | 53 | 0 | 0
CCCC(=O)Nc1ccc(C(=O)Nc2ccc([N+](=O)[O-])cc2OC)cc1 | 0 | 0 | 0 | 0 | 0 | 0 | - | - | -
CSc1ncc(Cl)c(C(=O)C(C#N)c2nc3c(C)cc(C)cc3c(=O)[nH]2)n1 (stereo unspecified) | 0 | 0 | 0 | 0 | 0 | 0 | - | - | -
O=C1NCCN1CCNS(=O)(=O)c1ccc(F)cc1 | 0 | 0 | 0 | 0 | 0 | 0 | 0 | 0 | -
Nc1nn2c(-c3ccccc3)cc(=O)[nH]c2c1N=Nc1ccc(O)cc1 | 0 | 0 | 0 | 0 | 0 | 0 | - | - | -
O=C(/C=C/c1ccco1)NC(=S)Nc1cccc(-c2nc3ccccc3s2)c1 | 0 | 0 | 0 | 0 | 0 | 0 | - | - | -
CC(C)(O)CCCC(C)(O)c1ccc(C(=O)O)cc1O (stereo unspecified) | 0 | 0 | 0 | 0 | 61 | 0 | 52 | 0 | 6.1
CC(=O)c1ccc(C(=O)Nc2nnc(-c3ccc(Cl)cc3)o2)cc1 | 0 | 0 | 0 | 0 | 54 | 0 | 43 | 0 | 0
Cc1ccc(-c2cc(C(=O)Nc3sc4c(c3C(=O)NCc3ccco3)CCC4)[nH]n2)c(O)c1 | 0 | 0 | 0 | 0 | 0 | 0 | - | - | -
SMILES | Rpn11 inh | STEP inh | SUMO1 PPI mod | LMPTP block | Scp1 inh | DNMT1 block | Scp1 confirm | MG interference | Scp-1 Tm shift
COc1cc(/C=C(/C#N)C(=O)Nc2ccccc2)ccc1OCc1ccc(C(=O)O)cc1 | 0 | 0 | 0 | 0 | 82 | 0 | 58 | 0 | 0
COC(=O)c1ccc(/C=N/NC(=O)C2CC(=O)N(c3ccc(OC)cc3)C2)cc1 (stereo unspecified) | 0 | 0 | 0 | 0 | 0 | 0 | - | - | -
CC(C)Cn1c(N2CCN(CC(=O)Nc3ccc(Cl)cc3)CC2)nc2ccccc21 | 0 | 0 | 0 | 0 | 0 | 0 | - | - | -
CN(C)S(=O)(=O)c1ccc(NC(=O)Cc2ccc(S(=O)(=O)N3CCOCC3)s2)cc1 | 0 | 0 | 0 | 0 | 55 | 0 | 58 | 0 | 0
CC(=O)Nc1ccc(SCC(=O)c2cc(C)n(-c3ccccc3)c2C)cc1 | 0 | 0 | 0 | 0 | 0 | 0 | - | - | -
CCOc1ncccc1C(=O)N(C)CC(=O)Nc1ccccc1SC | 0 | 0 | 0 | 0 | 60 | 0 | 0 | 0 | -
COC(=O)CSc1cc(C)nc2ccc(OC)cc12 | 0 | 0 | 0 | 0 | 0 | 0 | - | - | -
CN(c1ccc(C(=O)NCc2cccnc2)cc1)S(=O)(=O)c1ccc(Cl)cc1 | 0 | 0 | 0 | 0 | 0 | 0 | - | - | -
COc1ccc2c(c1)c(=O)oc1c(C)c(OCc3cc(C(=O)O)oc3C)ccc12 | 0 | 0 | 0 | 0 | 93 | 0 | 94 | 0 | 0
Cc1cc(C(=O)COC(=O)c2cc(Cl)c(O)c(Cl)c2)c(C)n1C | 0 | 0 | 0 | 0 | 55.1 | 54.7 | 35.9 | 0 | 9.4
Cc1ccc(C(=O)c2cc([N+](=O)[O-])ccc2N2CCCCC2)c(C)c1 | 0 | 0 | 0 | 0 | 0 | 0 | - | - | -
CCN1C(=NCCc2ccccn2)N[C@@H](c2cccc(F)c2)C(C(=O)OC)=C1C | 0 | 0 | 0 | 0 | 0 | 0 | - | - | -

Assay outcomes as filed in PubChem BioAssay.
